Bioassay records as filed in PubChem BioAssay.
Only some compounds are listed: those with a hit (about 1.3% of all), similar ones and a draw of the others.
GRK2 inh = human GRK2 inhibition via aptamer displacement; bead flow cytometry, FAM-aptamer displacement from GRK2; inhibition of aptamer binding, % at 10 µM; actives 0.59% (n = 330,000);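 active = inhibition of aptamer binding above 40%, roughly 3 SD of noise, on plates passing a quality check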;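 note: median bead fluorescence of bound FAM aptamer so fluorescent compounds give negative values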
EBV gp42 block = inhibitors of Epstein-Barr virus glycoprotein 42; Fluorescence polarization binding assay, mP read-out; actives 0.42% (n = 220,000); AID 1085; inhibition, % (tested at 21.74 µM); in the data active = inhibition above about 50%
MEX-5 binding = C. elegans MEX-5 TCR-2 RNA binding activity; Q9XUB2; AID 1832; activity score (negative = inhibition of binding), % at 10 µM; actives 0.38% (n = 300,000); MEX-5/FITC-TCR2 RNA binding, fluorescence polarization; hits give low values;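 active = inhibition past about -25% in most replicates, and total fluorescence under double the plate's negative control median, limit read from the data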;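 note: 0% = DMSO and -100% = 5 µM competing unlabeled TCR2 RNA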
Keap1-Nrf2 PPI = Keap1-Nrf2 (human) interaction inhibition; Keap1 Kelch-Nrf2 peptide fluorescence polarization, 1536-well; actives 0.15% (n = 340,000); inhibition, % at 9.4 µM; AID 504523; Q14145; in the data active = inhibition above about 12%;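 note: human Keap1 Kelch domain with fluorescein labeled Nrf2 9mer peptide probe; 0% = neutral control wells and 100% = peptide positive control; higher means more block of Keap1 binding to Nrf2 peptide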
Target sequence (Q14145 whole entry, looked up, the tested form may be a part): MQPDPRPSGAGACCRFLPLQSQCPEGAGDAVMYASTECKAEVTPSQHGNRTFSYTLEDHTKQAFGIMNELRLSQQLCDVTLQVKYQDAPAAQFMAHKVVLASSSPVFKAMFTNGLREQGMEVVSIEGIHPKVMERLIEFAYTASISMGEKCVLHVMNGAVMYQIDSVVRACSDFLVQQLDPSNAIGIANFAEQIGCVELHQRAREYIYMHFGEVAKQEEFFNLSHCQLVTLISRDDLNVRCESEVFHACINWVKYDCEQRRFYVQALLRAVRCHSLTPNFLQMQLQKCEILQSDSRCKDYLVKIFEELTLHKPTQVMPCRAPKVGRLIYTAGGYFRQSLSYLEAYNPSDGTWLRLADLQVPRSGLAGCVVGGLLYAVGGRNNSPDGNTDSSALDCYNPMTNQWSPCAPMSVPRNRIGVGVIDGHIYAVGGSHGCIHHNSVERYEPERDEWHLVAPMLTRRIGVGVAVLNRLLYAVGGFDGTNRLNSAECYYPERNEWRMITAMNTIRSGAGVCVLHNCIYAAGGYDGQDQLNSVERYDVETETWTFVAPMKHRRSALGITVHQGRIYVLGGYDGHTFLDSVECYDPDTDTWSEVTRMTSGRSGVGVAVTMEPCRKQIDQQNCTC
T cell modulator = modulates CD8 T cell binding to vesicles; 2C CD8+ T cell-vesicle binding, flow cytometry; hits give low values; AID 2052; actives 0.068% (n = 330,000); response (vesicle binding), % at 7 µM;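 active = response, share of CD8 T cells binding vesicles, and their 90th percentile fluorescence all below set limits, cut at about 80% in these data, passing the limit was not always enough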;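 note: values below 100% mean blocked vesicle binding to the CD8+ T cells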
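Also added: QL9-peptide-loaded Drosophila micro-vesicles bearing Ld, ICAM-1 and B7-1; Test system: purified 2C TCR transgenic mouse naive CD8+ T cells; Measured by: cytometric PE anti-B7-1 and Alexa647 anti-CD8 signals after 1% paraformaldehyde fixation; Timing: binding step 1.5 h, 37 °C, antibody labelling 20 min, ice.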
LANA DNA inh = inhibitors of KSHV LANA C-terminal domain DNA binding. MBP-C-LANA/FAM-LBS DNA binding, fluorescence polarization. inhibition, % at 9 µM. actives 0.078% (n = 340,000);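 active = highest replicate inhibition at or above 60% at 9 µM, even if other replicates fall short; inactive = all replicates below 60% inhibition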;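 note: 0% = neutral control wells and 100% = 4 µM acridine orange control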
GRK2 CP1 = human GRK2 inhibition confirmation, cherry pick 1; AID 504451; aptamer displacement, % at 10 µM; shares compounds with GRK2 inh; bead-bound GRK2, FAM-aptamer displacement, flow cytometry; actives 4% (n = 2,000);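 active = aptamer displacement above 40%, near three times the noise of non-fluorescent compounds, on plates passing quality checks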;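 note: negative values mostly reflect intrinsic compound fluorescence rather than true enhancement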
FAM quench CP1 = aptamer fluorescence quenching in GRK2 counter-screen; fluorescence response (% of DMSO), % at 10 µM; shares compounds with GRK2 inh; Carboxyfluorescein RNA aptamer on beads, flow cytometry quenching; hits give low values; AID 504580; 2,000 tested, under 10 active;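 active = compounds that quench the bead-bound fluorescent RNA probe, cutting fluorescence to under half of the solvent control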;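 note: counterscreen run without GRK2 so only probe quenching by compound is measured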
The depositor's hits bear a star.

For COCCn1c(=O)[nH]c2cc(C(=O)Nc3ccc(OC)c(Cl)c3)ccc2c1=O the results were GRK2 inh 57.0*, MEX-5 binding 0.3, Keap1-Nrf2 PPI 1.7, T cell modulator 174.7, LANA DNA inh 0.9, GRK2 CP1 -1.4 and FAM quench CP1 102.3.
For Cc1ccc(-c2csc3ncn(CC(=O)NCC(c4ccco4)N4CCCC4)c(=O)c23)cc1 (stereo unspecified) the results were GRK2 inh 78.0*, Keap1-Nrf2 PPI -4.6, T cell modulator 453.6, LANA DNA inh -0.8, GRK2 CP1 -4.1 and FAM quench CP1 91.7.
Screening Cc1ccc(S(=O)(=O)c2nc(S(C)(=O)=O)sc2N2CCOCC2)cc1 returned GRK2 inh 5.0, MEX-5 binding -5.0, Keap1-Nrf2 PPI -2.7, T cell modulator 655.3 and LANA DNA inh 0.0.
For COc1ccc(CN2CCN(C(C)C)C(CCO)C2)cc1Cn1cncn1 (stereo unspecified) the results were GRK2 inh 46.0*, EBV gp42 block -10.0, MEX-5 binding 1.1, Keap1-Nrf2 PPI -1.2, T cell modulator 151.1, LANA DNA inh 1.3, GRK2 CP1 -3.2 and FAM quench CP1 97.8.
O=C(NCc1ccccc1Cl)c1cccc(NC(=O)c2ccccc2)c1 was read as GRK2 inh 0.0, EBV gp42 block 0.4, MEX-5 binding -0.6, Keap1-Nrf2 PPI 2.4, T cell modulator 995.0, LANA DNA inh 0.2, GRK2 CP1 1.7 and FAM quench CP1 121.8.
Screening O=C1CC(c2cccs2)c2cc3c(cc2N1)OCCO3 (stereo unspecified) returned GRK2 inh 1.0, EBV gp42 block -6.4, MEX-5 binding -0.9, Keap1-Nrf2 PPI -4.3, T cell modulator 264.0 and LANA DNA inh 0.2.
For O=C(COC(=O)CSc1ccc(Br)cc1)NCc1ccco1 the results were GRK2 inh 0.0, MEX-5 binding 0.3, Keap1-Nrf2 PPI -4.3, T cell modulator 400.3 and LANA DNA inh 0.0.
`O=C(NC1CCN(C(=O)c2cccc([N+](=O)[O-])c2)CC1)c1ccccc1` gave GRK2 inh 98.0*, MEX-5 binding -1.5, Keap1-Nrf2 PPI 4.1, T cell modulator 468.6, LANA DNA inh 2.2, GRK2 CP1 -0.2 and FAM quench CP1 99.8.
CCn1c(SCC(=O)N2CCCC2)nnc1-c1ccco1 was read as GRK2 inh 47.0*, MEX-5 binding 0.6, Keap1-Nrf2 PPI -3.6, T cell modulator 409.0, LANA DNA inh -0.3, GRK2 CP1 3.2 and FAM quench CP1 95.4.
For Cc1cnc(C(=O)OCC(=O)c2ccc(C)s2)cn1 the results were GRK2 inh 45.0*, Keap1-Nrf2 PPI -3.9, T cell modulator 331.8, LANA DNA inh -0.5, GRK2 CP1 -1.2 and FAM quench CP1 103.3.
For COCCNC(=O)c1cc2c(=O)n3cccc(C)c3nc2n(Cc2ccncc2)c1=N the results were GRK2 inh 1.0, EBV gp42 block 2.4, MEX-5 binding 3.5, Keap1-Nrf2 PPI -4.2, T cell modulator 229.0 and LANA DNA inh -1.9.
`NS(=O)(=O)c1ccc(NS(=O)(=O)c2ccc(NC(=O)c3ccc(-c4ccccc4)cc3)cc2)cc1` gave GRK2 inh 41.0*, EBV gp42 block 15.7, MEX-5 binding 1.8, Keap1-Nrf2 PPI -0.9, T cell modulator 227.9, LANA DNA inh 3.0, GRK2 CP1 -3.9 and FAM quench CP1 107.5.
`Cc1nn(Cc2c(F)c(F)c(F)c(F)c2F)c(C)c1NC(=O)c1ccc(COc2ccccc2Cl)o1` gave GRK2 inh 2.0, EBV gp42 block 2.1, Keap1-Nrf2 PPI -4.8, T cell modulator 489.5, LANA DNA inh 0.1, GRK2 CP1 2.0 and FAM quench CP1 99.5.
